Results on one molecule are retold here after ChEMBL document CHEMBL4043222, “Pyrrolizines: Design, synthesis, anticancer evaluation and investigation of the potential mechanism of action” (Bioorg Med Chem, 2017).

The target in test [1] is T1, Prostaglandin G/H synthase 1 (Ovis aries, UniProt P05979).
T1 sequence (P05979 whole entry): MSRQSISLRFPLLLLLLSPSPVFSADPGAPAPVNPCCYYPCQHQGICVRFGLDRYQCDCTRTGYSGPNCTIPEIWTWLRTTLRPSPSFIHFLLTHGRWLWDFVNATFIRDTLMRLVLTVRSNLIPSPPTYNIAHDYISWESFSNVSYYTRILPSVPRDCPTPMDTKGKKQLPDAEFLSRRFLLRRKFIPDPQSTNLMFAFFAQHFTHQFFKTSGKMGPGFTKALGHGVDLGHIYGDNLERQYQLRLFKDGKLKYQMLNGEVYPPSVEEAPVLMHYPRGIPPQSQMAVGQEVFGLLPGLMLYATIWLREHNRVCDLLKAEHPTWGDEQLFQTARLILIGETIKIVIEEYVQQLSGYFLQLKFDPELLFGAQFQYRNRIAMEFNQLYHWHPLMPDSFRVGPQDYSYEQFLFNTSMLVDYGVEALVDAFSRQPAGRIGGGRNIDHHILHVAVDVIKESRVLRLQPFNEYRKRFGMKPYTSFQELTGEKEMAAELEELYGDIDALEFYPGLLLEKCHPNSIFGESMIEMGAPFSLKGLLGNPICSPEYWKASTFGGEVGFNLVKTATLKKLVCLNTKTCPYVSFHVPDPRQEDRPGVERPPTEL
In words: Inhibition of ovine COX1 assessed as reduction in PGH2 formation by measuring PGF2alpha by colorimetric assay. Summed up: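 Colorimetric COX inhibitor screening kit run per the manufacturer, using ovine COX-1. IC50 calculated from three determinations.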

Test [2] deals with AMP-activated protein kinase (AMPK) alpha-1/beta-1/gamma-1 (Homo sapiens) (UniProt P54619+Q9Y478+Q13131). The experiment in a line: Inhibition of AMPK alpha1/beta1/gamma1 (unknown origin) at 10 uM using [33P]-ATP after 20 to 40 mins by scintillation counting method. It is filed as protein-complex assay.
Sequence of AMP-activated protein kinase (AMPK) alpha-1/beta-1/gamma-1 (Homo sapiens) (P54619 whole entry): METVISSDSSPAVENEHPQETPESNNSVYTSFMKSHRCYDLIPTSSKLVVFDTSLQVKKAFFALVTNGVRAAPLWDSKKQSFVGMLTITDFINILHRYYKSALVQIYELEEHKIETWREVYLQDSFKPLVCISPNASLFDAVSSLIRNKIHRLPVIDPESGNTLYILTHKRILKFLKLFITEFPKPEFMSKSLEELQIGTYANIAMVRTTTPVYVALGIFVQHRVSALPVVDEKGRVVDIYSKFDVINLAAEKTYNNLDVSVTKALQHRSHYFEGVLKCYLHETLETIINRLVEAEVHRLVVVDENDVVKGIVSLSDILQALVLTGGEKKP
Sequence of AMP-activated protein kinase (AMPK) alpha-1/beta-1/gamma-1 (Homo sapiens) (Q13131 whole entry partner): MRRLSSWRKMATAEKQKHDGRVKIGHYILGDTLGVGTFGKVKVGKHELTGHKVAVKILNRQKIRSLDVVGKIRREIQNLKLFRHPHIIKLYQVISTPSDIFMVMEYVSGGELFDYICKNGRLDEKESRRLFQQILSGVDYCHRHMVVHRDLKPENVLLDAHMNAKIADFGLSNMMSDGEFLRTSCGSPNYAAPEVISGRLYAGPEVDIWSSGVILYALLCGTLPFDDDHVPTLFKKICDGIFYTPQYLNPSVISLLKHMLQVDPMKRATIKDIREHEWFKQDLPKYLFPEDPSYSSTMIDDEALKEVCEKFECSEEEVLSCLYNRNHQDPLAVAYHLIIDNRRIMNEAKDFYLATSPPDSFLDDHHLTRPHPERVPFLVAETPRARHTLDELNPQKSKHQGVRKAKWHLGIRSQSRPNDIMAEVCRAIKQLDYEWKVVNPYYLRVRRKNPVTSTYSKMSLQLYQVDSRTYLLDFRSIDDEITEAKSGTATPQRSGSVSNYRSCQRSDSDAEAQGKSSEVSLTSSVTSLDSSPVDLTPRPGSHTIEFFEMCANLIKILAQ
Sequence of AMP-activated protein kinase (AMPK) alpha-1/beta-1/gamma-1 (Homo sapiens) (Q9Y478 2-270 partner limits assumed): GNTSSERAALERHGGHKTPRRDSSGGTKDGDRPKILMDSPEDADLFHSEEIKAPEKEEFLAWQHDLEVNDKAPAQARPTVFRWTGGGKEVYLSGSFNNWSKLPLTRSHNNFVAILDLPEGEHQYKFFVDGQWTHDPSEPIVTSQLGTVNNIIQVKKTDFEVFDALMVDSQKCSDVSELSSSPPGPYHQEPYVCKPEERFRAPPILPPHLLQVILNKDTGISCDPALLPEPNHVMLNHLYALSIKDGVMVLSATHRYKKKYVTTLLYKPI
The target in test [3] is Ephrin type-A receptor 1 (Homo sapiens) (UniProt P21709). In words: Inhibition of EPHA1 (unknown origin) at 10 uM using [33P]-ATP after 20 to 40 mins by scintillation counting method.
Sequence of Ephrin type-A receptor 1 (Homo sapiens) (P21709 whole entry): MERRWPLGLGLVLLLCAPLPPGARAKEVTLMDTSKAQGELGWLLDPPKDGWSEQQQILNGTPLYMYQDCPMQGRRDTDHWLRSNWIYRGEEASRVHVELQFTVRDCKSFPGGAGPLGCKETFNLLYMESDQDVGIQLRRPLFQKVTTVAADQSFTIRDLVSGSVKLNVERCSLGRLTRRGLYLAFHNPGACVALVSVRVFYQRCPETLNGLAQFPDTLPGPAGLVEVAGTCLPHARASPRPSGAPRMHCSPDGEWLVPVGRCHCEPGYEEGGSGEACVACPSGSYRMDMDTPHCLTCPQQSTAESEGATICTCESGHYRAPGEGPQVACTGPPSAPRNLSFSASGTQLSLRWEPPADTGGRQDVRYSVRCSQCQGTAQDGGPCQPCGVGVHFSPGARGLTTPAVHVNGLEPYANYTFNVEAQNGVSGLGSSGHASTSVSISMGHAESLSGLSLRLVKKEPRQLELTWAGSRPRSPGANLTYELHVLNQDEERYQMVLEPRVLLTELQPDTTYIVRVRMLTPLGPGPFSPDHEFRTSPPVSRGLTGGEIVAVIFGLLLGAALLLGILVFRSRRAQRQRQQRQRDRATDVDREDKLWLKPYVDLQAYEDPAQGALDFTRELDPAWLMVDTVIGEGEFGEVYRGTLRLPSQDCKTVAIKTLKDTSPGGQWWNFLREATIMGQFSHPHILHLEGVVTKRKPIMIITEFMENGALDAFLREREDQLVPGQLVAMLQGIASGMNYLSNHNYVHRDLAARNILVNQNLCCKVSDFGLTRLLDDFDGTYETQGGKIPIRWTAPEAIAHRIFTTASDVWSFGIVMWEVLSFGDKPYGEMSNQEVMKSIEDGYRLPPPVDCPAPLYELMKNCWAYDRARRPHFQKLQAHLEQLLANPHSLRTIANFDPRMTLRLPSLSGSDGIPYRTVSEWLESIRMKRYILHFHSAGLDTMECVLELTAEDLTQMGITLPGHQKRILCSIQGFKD
Test [4] concerns MCF7. The experiment in a line: Induction of cell cycle arrest in human MCF7 cells assessed as increase in accumulation at G2/M phase at 10 uM by propidium iodide staining based flow cytometry relative to untreated control. The test is classed as functional. Summed up: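 MCF-7 seeded at 1×10^5 cells/well and attached overnight, then given 0, 1, 5 or 10 µM for 24 h. Cells pooled, fixed overnight in 70% ice-cold ethanol, treated with RNase A and stained with PI. Flow cytometry on 20000 events with doublets gated out. Mean ± S.D. (n = 3). Compared with DMSO vehicle by one-way ANOVA with Dunnett's test.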
A general note: A flow cytometer gives signals particle by particle.

The test system of test [5] is MCF7. In words: Induction of apoptosis in human MCF7 cells assessed as early apoptotic cells level at 1 uM incubated for 24 hrs by Annexin V PI/FITC staining based flow cytometry (reference value: 17.4%). It is filed as functional.
In test [6] the test system is MCF7. In words: Induction of apoptosis in human MCF7 cells assessed as early apoptotic cells level at 5 uM incubated for 24 hrs by Annexin V PI/FITC staining based flow cytometry (reference value: 17.4%). The test is classed as functional.

The source made the active and inactive calls. The calls are words filed in the database; no cut-off is given here.

Turning to `Cc1ccc(NC(=O)c2c(N=Cc3ccc4ccccc4c3)c(C#N)c3n2CCC3)cc1`, in test [1], the IC50 amounted to 12 µM. The figures for the inhibition in test [2] and in test [3] were -11% and -37%, respectively. For the same molecule, the outcome with MCF7 [4] was Active. Moreover, the Activity came to 16.3% in the test with MCF7 [5] and 23.5% in the test on MCF7 [6].

As a reminder, the IC50 is the concentration at which inhibition is half-maximal. In general, inhibition refers to the drop in the measured response relative to a control, in per cent.
